An excerpt weighted towards active compounds, which were near 9.3% of everything screened.
E coli WT exp: growth inhibitors of E. coli BW25113 wild type; growth inhibition, % at 100 µM; 98,000 compounds, 0.15% hits; AID 710; OD600 absorbance;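 active means growth inhibition above about 50% at one test dose, limit read from the data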;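 further: growth measured after 20 h incubation at 37 °C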
Ecoli tolC: blocks growth of E. coli BW25113 tolC mutant; OD615; growth inhibition, % at 10 µM (by protocol); 65,000 compounds, 2.2% hits; AID 573;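 active means growth inhibition at or above a cutoff equal to the mean over every tested compound plus 3 SD, cut at about 60% in these data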;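 further: growth measured after 20 h incubation at 37 °C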
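Test system: E. coli BW25113 ΔtolC::kan bacteria; incubation: 37 °C, 20 h exposure; medium: LB broth supplemented with 50 µg/mL kanamycin; read-out basis: percent growth inhibition; signal: A615 absorbance measurement; compound: 10 µM final, single dose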
PostGolgi ctrl: inhibits growth of the yeast control strain; efflux-deficient yeast background strain, growth absorbance A615, 16 h; inhibition, % at 10 µM; 98,000 compounds, 5% hits; AID 738
hDAT+cocaine: modulates human dopamine transporter uptake under cocaine; 110,000 compounds, 1.3% hits; AID 449768; LLC-PK1 hDAT cells, [14C]-dopamine uptake with cocaine IC80; actives deviate in either direction; B-score at 10 µM; Q01959;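 active means Z score or B-score, a plate-position-corrected score, falls beyond the plate's 99.7% confidence bounds, in either direction; inactive means both scores lie inside the 99.7% bounds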;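 further: scored against the spread of the other compound wells on the same plate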
PostGolgi yeast: growth inhibition of a yeast mutant, post-Golgi transport screen; AID 739; inhibition, % at 10 µM; 98,000 compounds, 0.9% hits; post-Golgi transport phenotypic cell assay;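 further: yeast cells grown in 1536-well plates; yeast grown about 18 h at 30C before absorbance read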
D1 allo mod: D1 dopamine receptor (human) allosteric modulation | AID 641 | HEK293 D1, CRE-luciferase, dopamine EC30 potentiation; actives deviate in either direction | 58,000 compounds, 5.9% hits | P21728 | B-score at 10 µM;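 active means luminescence count or its row- and column-corrected plate score outside the 99.7% band of the plate's sample wells, on either side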
Target sequence (P21728 whole entry, looked up): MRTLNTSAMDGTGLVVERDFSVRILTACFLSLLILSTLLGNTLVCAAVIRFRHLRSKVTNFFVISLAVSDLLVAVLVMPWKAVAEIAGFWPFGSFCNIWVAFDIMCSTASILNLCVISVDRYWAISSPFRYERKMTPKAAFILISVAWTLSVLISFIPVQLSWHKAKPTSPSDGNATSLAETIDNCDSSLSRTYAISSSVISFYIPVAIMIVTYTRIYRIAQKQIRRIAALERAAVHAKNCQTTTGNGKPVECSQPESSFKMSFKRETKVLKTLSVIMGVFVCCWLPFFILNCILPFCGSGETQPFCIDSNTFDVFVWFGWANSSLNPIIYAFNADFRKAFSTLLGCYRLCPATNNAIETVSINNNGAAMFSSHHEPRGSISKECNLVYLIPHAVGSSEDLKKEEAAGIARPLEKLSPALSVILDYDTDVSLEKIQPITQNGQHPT
* marks the source's active call; other numbers are inactive results; . = not tested or not shown. Unless noted, no stated cut-off is given here; in the data, active means inhibition above about 30%; inactive means the rest.

SMILES	E coli WT exp	Ecoli tolC	PostGolgi ctrl	hDAT+cocaine	PostGolgi yeast	D1 allo mod
CCCCCNC(=O)c1ccc2c(=O)[nH]c3c(C(=O)NCC4CCCO4)sc(=S)n3c2c1 (stereo not drawn)	-5.0	100.0*	5.8	-0.798	-1.0	-0.159
CC(C)(C)c1cnnn1-c1ccc(NC(=O)c2ccc3c(c2)OCO3)cc1	-6.0	20.5	26.7	0.718	-0.3	0.377
COc1ccc(NS(=O)(=O)Cc2ccccc2Cl)cn1	4.0	-20.8	0.6	0.809	-7.2	2.64
CCN(CC)CCCN1C(=O)C(O)=C(C(=O)c2ccco2)C1c1ccc(OC(C)C)cc1 (stereo not drawn)	5.0	-13.7	43.0*	0.492	-4.8	0.378
C#Cc1ccc([C@@H]2C=C(C(=O)O)O[C@H](OCc3ccc(CO)cc3)C2)cc1	.	.	.	-0.166	.	.
Cc1cc(C)c2c(-n3cccc3)c(C(=O)NNS(=O)(=O)c3ccc(Br)cc3)sc2n1	10.0	.	29.9	0.835	7.1	.
CCCCCOC(=O)CSc1nc2c(c(=O)[nH]c(=O)n2C)n1Cc1ccc(Cl)cc1	-7.0	9.3	7.1	0.3	-4.4	0.107
COc1nc(C)ccc1-c1noc(-c2ccco2)n1	0.0	6.6	14.8	-0.99	6.3	-1.28*
N#CC1(C#N)CC(C=O)=C(N)C1(C#N)CC(=O)c1ccc(F)cc1 (stereo not drawn)	-1.0	.	2.3	-2.23*	-4.5	.
Cc1cc(C(F)F)n2ncc(C(=O)NCCc3ccc(Cl)cc3)c2n1	7.0	.	49.3*	-0.271	2.7	.
COc1ccc2c(c1)c1ncn(CCc3ccccc3)c(=O)c1n2C	-5.0	.	39.2*	0.83	-16.5	.
CCN(CC)S(=O)(=O)c1ccc(C(=O)Nc2ncn(Cc3ccccc3)n2)cc1	-1.0	10.5	21.4	-0.801	3.2	.
CC(C)CCCC(C)NS(=O)(=O)Cc1ccccc1 (stereo not drawn)	5.0	.	11.6	0.697	0.7	.
Cn1c(=O)c2sccc2n2c(CCCC(=O)NCc3ccc4c(c3)OCO4)nnc12	-7.0	-20.4	3.3	0.346	1.6	-0.241
COc1ccc(OC)c2c(C)cc(N3CCCN(C)CC3)nc12	2.0	-5.5	6.3	-0.385	-0.8	.
CCN1CC=C2C(C#N)=C(N)C(C#N)(C#N)C(c3cc(Cl)ccc3Cl)C2C1 (stereo not drawn)	5.0	10.2	0.1	.	0.2	-1.07
Cc1oc(-c2cccc(Cl)c2)nc1CN1CCCC(C(=O)NCCCN2CCOCC2)C1 (stereo not drawn)	7.0	-0.3	3.6	.	-2.4	0.772
Cc1ccc(-n2nnnc2SCC(=O)Nc2cccc(NC(=O)c3ccco3)c2)cc1C	-4.0	20.6	37.7*	0.273	1.9	0.293
Cc1cc(C)c2nc(N3CCC(C(=O)N4CCN(c5ncccn5)CC4)CC3)sc2c1	3.0	7.8	29.6	-0.0596	-2.8	2.35
CCCCCn1c(CN2CCN(c3cccc(Cl)c3)CC2)nc2c1c(=O)n(C)c(=O)n2C	.	62.4*	.	1.39	.	-0.749
CCCN(CCC)S(=O)(=O)c1ccc(C(=O)Nc2nnc(CSC)o2)cc1	6.0	98.8*	12.0	0.559	12.2	-1.47
Cc1ccc(S(=O)(=O)N2CCN(C(=O)N(c3ccccc3)c3ccccc3)CC2)cc1	-6.0	.	94.2*	-0.819	-8.4	.
c1ccc(CN(Cc2ccco2)C(c2ccncc2)c2nnnn2C2CCCC2)cc1 (stereo not drawn)	-6.0	63.6*	20.5	0.323	1.0	-0.549
CCc1nc(SCC(=O)N2CCCc3ccccc32)c2c(=O)n(C)c(=O)n(C)c2n1	.	-0.6	.	.	.	-0.433
Cc1c(C(=O)O)c(-c2ccccc2)nn1-c1ccccc1	-14.0	-5.0	3.5	-0.11	-4.0	0.169
SMILES	E coli WT exp	Ecoli tolC	PostGolgi ctrl	hDAT+cocaine	PostGolgi yeast	D1 allo mod
O=[N+]([O-])c1ccc(/C=N/Nc2nc(N3CCCCC3)nc(N3CCCCC3)n2)o1	-1.0	.	49.1*	-0.168	11.8	.
c1ccc(COc2ccc(Nc3ncnc4nc[nH]c34)cc2)cc1	-5.0	3.3	69.9*	-0.017	-1.2	-1.65
Cc1cc(C)n(-c2nc(NCCCO)c3c4c(sc3n2)CCCC4)n1	11.0	9.4	35.3*	0.899	16.3	0.542
COc1ccc(CNc2nc3c(c(C(F)(F)F)n2)CCCCC3)cc1	-5.0	49.5	38.9*	-0.00433	-5.7	.
CC(=O)c1cc(C(=O)Nc2ccc(C(=O)O)cc2)oc1C	1.0	.	23.7	-0.432	-4.4	.
CCCCn1c(=NC(=O)c2ccc3c(c2)OCO3)c(C#N)cc2c(=O)n3cccc(C)c3nc21	-1.0	60.2	10.7	-0.445	6.0	1.95
O=C(Nc1ccccc1OC(F)F)c1ccc(Br)o1	8.0	17.2	11.5	-2.51*	7.4	1.36
O=C(CCCc1nc(-c2ccc(Cl)cc2)no1)Nc1cccnc1	9.0	27.0	88.3*	-0.547	53.6*	-1.34
Cn1c(CNc2ccc(Cl)cc2)nnc1SCCN1CCCCC1	.	.	.	-0.105	.	.
Clc1ccc2[nH]c3c(NCC4CCCO4)ncnc3c2c1 (stereo not drawn)	38.0	48.6	1.7	0.223	37.0*	-2.86
O=C(CCCCCCN1C(=O)c2ccccc2C1=O)N1CCC(c2ccccc2)C1 (stereo not drawn)	.	.	.	3.4*	.	.
O=S(=O)(NCc1cc(-c2ccccc2)no1)c1ccc(Cl)cc1	-5.0	.	9.5	-0.751	-1.0	.
CCOC(=O)C1=C(C)N=c2s/c(=C\c3cccn3C)c(=O)n2C1c1cccc(OC)c1OC (stereo not drawn)	-5.0	8.4	32.7*	0.699	-0.6	0.664
O=C(O)CCCN=CC1=C(O)C(C(=O)c2ccccc2)CCC1=O (stereo not drawn)	.	.	.	1.82*	.	.
Cc1cc2n(n1)C(c1cn(-c3ccccc3)nc1C)Nc1ccccc1-2 (stereo not drawn)	-1.0	-13.8	14.5	0.0319	-2.8	1.6
CN=C(Nc1ccccc1OC)SC1CC(=O)N(c2ccc(C(=O)OC)cc2)C1=O (stereo not drawn)	-14.0	.	2.7	2.36*	4.8	.
Cc1ccc(OCC(=O)N2CCN(C(=O)CCC3CCCC3)CC2)cc1	10.0	0.0	0.4	-0.07	-0.3	0.00829
O=C(NCc1cccs1)C1CCCN(c2nc3ccccc3o2)C1 (stereo not drawn)	-3.0	4.4	42.5*	0.626	12.7	-0.367
CC(=O)N1c2c(cc(Br)cc2S(=O)(=O)NCc2cccnc2)CC1C (stereo not drawn)	1.0	-3.8	-4.5	-0.512	-10.3	-1.09
COc1cc(CNCC(O)c2ccccc2)ccc1OCc1ccc(Cl)nc1 (stereo not drawn)	6.0	.	4.3	1.49	-0.5	.
COc1ccc(C(=O)/C(=C/c2cccs2)c2nc3ccccc3o2)cc1	-20.0	.	37.5*	1.42	1.0	.
O=C1CCC(/C=C/c2ccccc2)=NN1Cc1ccccc1Cl	-6.0	.	39.4*	-0.0957	-15.8	.
N#Cc1c(-c2ccc(Cl)cc2Cl)nc2n(c1=O)CCS2	6.0	14.6	32.1*	-0.817	-5.2	3.04
Cc1ccc(/C(C#N)=C\c2cn(C)c3ccccc23)cc1	-10.0	43.9	34.0*	-0.747	-3.7	1.63

Assay outcomes deposited in PubChem BioAssay by several laboratories.
